A selection: hits, their analogues and other compounds. The true share with any hit is near 1.4%.
ATG4B inhibitor = blocks human ATG4B protease cleavage of LC3 substrate | ATG4B cleavage of LC3-PLA2, NBD-HPC fluorescence, 1 h | AID 504462 | inhibition, % at 8.33 µM | 340,000 compounds, 0.51% hits; in the data active means inhibition above about 40%
UCH37 DUB inh = human UCH37 deubiquitinating enzyme inhibition | Q9Y5K5 | purified proteasome/UCH37, Ub-AMC cleavage fluorescence | AID 588478 | 330,000 compounds, 0.33% hits | inhibition, % (test concentration not listed);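 active means mean inhibition over replicate wells above about 20%, limit read from the data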;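 further: 0% = compound-free wells with enzyme and 100% = wells lacking proteasome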
Target sequence (Q9Y5K5 whole entry, looked up): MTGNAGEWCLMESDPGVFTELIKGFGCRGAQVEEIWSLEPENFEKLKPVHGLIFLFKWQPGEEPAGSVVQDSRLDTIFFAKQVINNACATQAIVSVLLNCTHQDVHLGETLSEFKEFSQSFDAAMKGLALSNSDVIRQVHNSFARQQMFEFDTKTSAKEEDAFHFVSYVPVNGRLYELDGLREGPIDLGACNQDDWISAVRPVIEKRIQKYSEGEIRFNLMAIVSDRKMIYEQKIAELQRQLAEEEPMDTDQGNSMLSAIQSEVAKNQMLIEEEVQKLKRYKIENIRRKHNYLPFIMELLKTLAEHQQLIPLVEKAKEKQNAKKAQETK
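Material: Human UCH37 enzyme supplied as purified proteasome complex | Schedule: 30 min preincubation with enzyme, 25 min cleavage at room temperature | Detection: AMC fluorescence 355/460 nm | Measure: % inhibition of Ub-AMC cleavage fluorescence | Controls: Wells without proteasome as full block, compound-free enzyme plus substrate as uninhibited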
TbMetRS inhib = Trypanosoma brucei MetRS inhibition. 360,000 compounds, 0.4% hits. inhibition, % at 11.9 µM. AID 624268. purified T. brucei MetRS, ATP depletion, Kinase-Glo luminescence;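 active means inhibition above a per-plate cutoff of the control wells' mean inhibition plus 3 SD, cut at about 5.5% in these data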;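 further: 0% = DMSO wells median and 100% = median of wells with control inhibitor compound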
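Test system: purified T. brucei MetRS enzyme. Also added: ATP, methionine and E. coli bulk tRNA substrates. Compound: 11.9 µM single point. Schedule: 15 min enzyme-compound preincubation, 2 h reaction, 10 min detection, 25 °C. Signal: luciferase luminescence of residual ATP, Kinase-Glo. Evaluation: percent inhibition versus plate control medians. Controls: DMSO wells, low control.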
Rin1 Abl inh = blocks binding of human Rin1 to Abl. TR-FRET Rin1/Abl binding, biochemical. 360,000 compounds, 0.4% hits. P00519+Q13671. inhibition, % at 7.35 µM; in the data active means inhibition above about 5%, passing the limit was not always enough
Rin1 Abl conf = Rin1-Abl interaction inhibition confirmation | inhibition, % at 7.35 µM | AID 602124 | 1,300 compounds, 49% hits | shares compounds with Rin1 Abl inh | TR-FRET Rin1-Abl binding, purified proteins
GFP quench = quenches GFP fluorescence, counter-screen for Rin1-Abl inhibitors. shares compounds with Rin1 Abl inh. 1,300 compounds, 8.5% hits. inhibitors/quenchers counterscreen. inhibition, % at 6.75 µM;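 further: ABL1-eGFP fusion protein alone without its partner RIN1-SBP; 0% = protein with vehicle and 100% = wells lacking protein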
GFP quench dose = quenches GFP in dose response, Rin1-Abl counter-screen | AID 602182 | IC50, µM | 230 tested, under 10 active | shares compounds with Rin1 Abl inh | GFP fluorescence interference/quenching counterscreen; call rule not given here;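 further: ABL1-eGFP fusion protein alone without its RIN1 binding partner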
* = called active by the depositor; . = not tested or not shown. Unless noted, no stated cut-off is given here; in the data, active means inhibition above about 6.5%; inactive means the rest.

SMILES	ATG4B inhibitor	UCH37 DUB inh	TbMetRS inhib	Rin1 Abl inh	Rin1 Abl conf	GFP quench	others
CCOC(=O)c1ccc(CNC(=O)C(Cc2c[nH]c3ccccc23)NC(C)=O)o1 (stereo not given)	9	6	-1	8.1*	2	-1
O=c1[nH]nc(Cc2ccc(Cl)cc2)c2ccccc12	-17	4	1	1	.	.
COCCNC(=O)C(=O)N/N=C(\C)CC(=O)Nc1ccc(Cl)cc1Cl	1	.	0	-2	.	.
N#C/C(=C\c1ccc(O)c([N+](=O)[O-])c1)c1nc2ccccc2s1	-13	5	0	-2	.	.
COc1ccc(OC)c(NC(=O)Cc2ccc(NC3=NC4CS(=O)(=O)CC4S3)cc2)c1 (stereo not given)	1	2	0	22*	27*	-4	GFP quench dose=>67
O=C(Nc1ccc(C(=O)OC[C@@H]2CCCN3CCCC[C@H]23)cc1)c1cccc(Br)c1	-2	1	0	8.5*	10*	-1
CCOCC(=O)N1CCc2ccccc21	3	6	-1	6.3*	-1	2
CCCN1C(=O)N(c2cccc(C)c2)C(C)(O)CC1(C)C (stereo not given)	-3	2	0	0	.	.
CCN(CC)c1ccc(N=Cc2ccc(N(CC)CC)cc2O)cc1	4	.	0	11*	0	-2
O=C(CC1SCCNC1=O)Nc1cc(Cl)cc(Cl)c1 (stereo not given)	-4	.	0	11*	17*	0	GFP quench dose=>68
CC(C)NCCOCCOc1ccc(Cl)cc1Br	5	4	1	3	.	.
Fc1ccc(NC(=S)NCCc2ccc(Cl)cc2)cc1	-1	2	0	1	.	.
CCc1ccc2oc(-c3ccc(OC)cc3)cc(=Nc3c(C)n(C)n(-c4ccccc4)c3=O)c2c1	11	-12	0	-4	.	.
CN(C)S(=O)(=O)c1ccc(C(=O)OC2CCOC2=O)cc1 (stereo not given)	5	4	1	6.9*	1	-2
CCOc1ccc(C(=O)Nc2nnc(S(=O)(=O)N3CCCCC3)s2)cc1	-5	0	0	0	.	.
CCN(CC)c1nc2c3c(nc4c(c3c1C#N)CC(=O)N4c1ccc(Cl)cc1)NC(C)=N2	3	-181	0	15*	14*	3
O=C(NCc1ccco1)c1ccc(Cn2c(=O)c3sccc3n(Cc3cccc(F)c3)c2=O)cc1	-8	6	0	5	.	.
COCCSc1nnc(NC(=O)C2CC(=O)N(CCc3ccc(F)cc3)C2)s1 (stereo not given)	-6	0	-1	1	.	.
O=C(CCCSc1nc2ccccc2[nH]1)N1CCN(c2ccccc2)CC1	-4	1	1	7.0*	7.1*	2
O=C(NN1C(=O)/C(=C/c2ccc(O)c(O)c2)SC1=S)c1ccccc1	9	.	0	7.5*	6.6*	12*
O=C(NCCc1ccc(Cl)cc1)c1ccc(NC2=NC3CS(=O)(=O)CC3S2)cc1 (stereo not given)	-8	2	0	7.4*	8.1*	1
O=c1cc(-c2ccccc2Cl)oc2cccc(O)c12	3	5	0	2	.	.
CC(C)(Oc1ccc(Cl)cc1)C(=O)N(Cc1ccccc1)c1ccccn1	10	3	-1	-4	.	.
Cc1cccc(Nc2nc3c(s2)CCCC3)c1	27	1	-1	-4	.	.
CC(C)Cc1csc(NC(=O)c2ccc(Cl)cc2)c1C(=O)O	20	0	0	1	.	.
SMILES	ATG4B inhibitor	UCH37 DUB inh	TbMetRS inhib	Rin1 Abl inh	Rin1 Abl conf	GFP quench	others
COC(=O)c1ccccc1NC(=O)CSc1nnc(-c2ccncc2)o1	-11	7	0	16*	16*	0
CCOc1ccc(CN(C)C(=O)c2ccc(NC(=O)CC3SC(N4CCCC4)=NC3=O)cc2)cc1 (stereo not given)	-2	0	-1	10*	5	-2
CCN1CCN(C(=O)C(NS(=O)(=O)c2ccc3nc(C)sc3c2)C(C)C)CC1 (stereo not given)	-5	5	-1	8.1*	1	0
O=C(NC1CCCc2ccccc21)C1CCCN(S(=O)(=O)c2cnc[nH]2)C1 (stereo not given)	-9	4	1	7.3*	0	-2
COC(=O)C1=C(C(=O)OC)[C@@H]2N(C)c3ccccc3[C@@]23C[C@@H](C(=O)OC)N(C(=O)c2cccs2)C3=N1	5	2	0	1	.	.
O=c1c2c(-c3ccc(Cl)cc3)csc2ncn1/N=C/c1cccc([N+](=O)[O-])c1O	-10	.	1	1	.	.
Cc1ccc(C)c(OCCCNC2CCCC2)c1C	5	4	-1	13*	1	-1
O=C(NCC1CCCO1)C1CCCN1C(=O)Nc1ccccc1[N+](=O)[O-] (stereo not given)	2	6	-1	-1	.	.
CN(C)CCCN(C(=O)c1ccc(Br)s1)c1nc2cc3c(cc2s1)OCCO3	3	2	0	1	.	.
Cc1ccc(C(=O)C(C)N2C(=O)NC(C)(c3ccccc3)C2=O)cc1 (stereo not given)	11	1	-1	7.1*	-1	1
Cc1c(C(=O)Nc2cccc3cccnc23)oc2ccccc12	9	-71	0	2	.	.
O=C(COc1ccccc1)OCc1csc(Nc2ccccc2)n1	-5	2	0	3	.	.
COc1cccc(/C=N/NC(N)=S)c1OCc1cccc(Cl)c1	-17	.	-1	-2	.	.
CCCCn1cnc2cc(NCc3cccc(OC)c3O)ccc21	-7	-1	3	-7	.	.
COc1cc(-c2nc(-c3ccccc3)c(-c3cccs3)[nH]2)cc(OC)c1O	-12	-104	1	0	.	.
Cc1cc(=O)[nH]c(SCC(=O)Nc2ccccc2C#N)c1C#N	12	0	1	-3	.	.
O=C(Nc1cccc2ncccc12)c1cccc(Br)c1	-6	1	-2	0	.	.
CC(=O)c1cccc(NC(=O)CNC(=O)c2cc3ccccc3o2)c1	7	-1	-1	17*	-10	0
COC(=O)C1=C(C)N(C)C(=O)NC1c1cc2c(cc1[N+](=O)[O-])OCO2 (stereo not given)	-5	-1	0	15*	11*	2
CC(=O)Nc1ccc(NC(=O)CSc2nnc(-c3ccccc3)n2Cc2ccc3c(c2)OCO3)cc1	-3	2	-1	7.8*	4	0
CCCCOC(=O)c1ccc(NC(=O)CN2C(=O)NC3(CCCCCC3)C2=O)cc1	0	4	0	12*	10*	1
C=CCn1c(COc2ccccc2F)nnc1SCC(=O)NC(=O)NCc1ccco1	-1	0	0	3	.	.
O=C1COc2ccc(C(=O)CSc3nnc(Cc4ccccc4)o3)cc2N1	-9	4	-1	-3	.	.

High-throughput results from PubChem.
